From PubChem
Only some compounds are listed: those with a hit (about 5.4% of all), similar ones and a draw of the others.
HePTP inhibitor: inhibitors of human HePTP phosphatase, primary screen, biochemical, absorbance, leukemia target. inhibition, % at 20 µM. recombinant HePTP phosphatase activity, OD absorbance. Tyrosine-protein phosphatase non-receptor type 7 (Homo sapiens), P35236. 110,000 tested, 0.64% active. AID 521, 2006; in the data active = inhibition above about 50%;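 also: plate controls were vehicle for no effect and reference inhibitor for full effect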
Target sequence (P35236 whole entry, looked up): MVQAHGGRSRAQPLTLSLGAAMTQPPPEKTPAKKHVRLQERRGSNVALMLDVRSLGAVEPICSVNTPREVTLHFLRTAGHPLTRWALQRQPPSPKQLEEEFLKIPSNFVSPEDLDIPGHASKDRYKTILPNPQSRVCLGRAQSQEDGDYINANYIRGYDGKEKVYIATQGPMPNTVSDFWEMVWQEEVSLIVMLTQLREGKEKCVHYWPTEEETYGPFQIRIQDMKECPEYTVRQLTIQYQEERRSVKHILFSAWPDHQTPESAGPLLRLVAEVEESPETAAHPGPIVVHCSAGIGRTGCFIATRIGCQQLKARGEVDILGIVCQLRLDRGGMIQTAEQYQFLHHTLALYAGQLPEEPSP
Ecoli tolC: growth inhibitors of E. coli tolC mutant, primary screen, strain BW25113 ΔtolC::kan, 384-well; OD615; growth inhibition, % at 10 µM (by protocol); 65,000 tested, 2.2% active;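 active = growth inhibition at or above a cutoff equal to the mean over every tested compound plus 3 SD, cut at about 60% in these data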;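 also: growth measured after 20 h incubation at 37 °C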
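Assay system: tolC-deleted E. coli BW25113. Medium: kanamycin-containing LB broth (50 µg/mL). Dosing: 10 µM final, single dose. Timing: bacterial growth with compound for 20 h at 37 °C. Detection: A615 absorbance measurement. Read-out basis: growth inhibition in percent.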
PostGolgi yeast: phenotypic screen on post-Golgi transport, primary screen. post-Golgi transport phenotypic cell assay. inhibition, % at 10 µM. 98,000 tested, 0.9% active;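 also: yeast cells grown in 1536-well plates; yeast grown about 18 h at 30C before absorbance read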
PLAP act: PLAP enzyme activators, biochemical, luminescence, HTS | Alkaline phosphatase, placental type (Homo sapiens), P05187 | purified PLAP enzyme, luminescent substrate read-out; stronger effect = higher value | activation fold at 20 µM | 96,000 tested, 1.2% active | AID 696, 2007; in the data active = activation fold above about 2
Ecoli WT expand: growth inhibitors of wild-type E. coli, primary screen, strain BW25113, expanded library, OD600; growth inhibition, % at 100 µM; 98,000 tested, 0.15% active; OD600 absorbance;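 active = growth inhibition above about 50% at one test dose, limit read from the data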;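 also: growth measured after 20 h incubation at 37 °C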
PostGolgi ctrl: growth inhibition of yeast control strain, primary screen, counter-screen for post-Golgi transport modulator project. inhibition, % at 10 µM. efflux-deficient yeast background strain, growth absorbance A615, 16 h. 98,000 tested, 5% active
* marks the source's active call; other numbers are inactive results; . = no result given. Rule as the data show it, unless noted: active = inhibition above about 30%; inactive = the rest.

SMILES	HePTP inhibitor	Ecoli tolC	PostGolgi yeast	PLAP act	Ecoli WT expand	PostGolgi ctrl
NC(=O)c1ccsc1NC(=O)C1CCCN1S(=O)(=O)c1ccc(Cl)cc1 (stereo not given)	6	18	-7	1.1	7	36*
O=S(=O)(NCC(c1cccnc1)N1CCN(c2ccccc2)CC1)c1cc(F)ccc1F (stereo not given)	10	9	95*	1.1	7	75*
COCCCN1C(=O)C(=O)/C(=C(/O)c2ccc(OC)cc2)C1c1cccc(OC)c1 (stereo not given)	3	23	5	1	-2	35*
O=C(Cc1ccc(Cl)cc1)Nc1cccc([N+](=O)[O-])c1	12	.	.	.	.	.
O=S(=O)(Nc1nc2ccccc2nc1NCc1ccco1)c1cccs1	5	81*	-13	1.2	4	-1
Cc1nn(CC(O)Cn2c3c(c4ccccc42)CCN(C)C3=O)c(C)c1Br (stereo not given)	6	18	-8	1.5	-3	43*
O=C(c1ccc(Cl)c([N+](=O)[O-])c1)N1CCc2ccccc2C1	4	.	.	.	.	.
O=C(Nc1ccccc1F)c1ccn(C(=O)c2cccc(Cl)c2)n1	2	.	.	.	.	.
Cc1ccc(-c2csc(-c3cc4cc([N+](=O)[O-])ccc4oc3=O)n2)cc1	10	.	.	.	.	.
O=C(OCn1ncc(Br)c(Br)c1=O)c1ccc(F)cc1	.	.	107*	1	18	46*
CCOC(=O)C1Cn2c(nc3c(c2=O)C(C)(C)Cc2ccccc2-3)S1 (stereo not given)	6	36	22	1.6	-1	32*
Cc1ccc2nc(/C(C#N)=C\c3ccc([N+](=O)[O-])o3)[nH]c2c1	2	.	103*	1	17	99*
COC(=O)Cn1cc(/C=N/NC(=O)c2ccc(C#N)cc2F)c2ccccc21	.	.	2	1.1	0	40*
N#C/C(=C/c1ccc(Sc2nc3ccccc3[nH]2)o1)c1cccc(Br)c1	.	.	0	1.4	-11	32*
Cc1ccc(-c2nc3ccccc3s2)cc1S(=O)(=O)N1CCOCC1	.	.	-7	1.1	-2	34*
CC1CN=C(NC(=S)Nc2ccccc2)S1 (stereo not given)	4	.	.	.	.	.
O=C(Nc1ccc(C(F)(F)F)cc1)c1cc(-c2cccnc2)nc2ccc(Br)cc12	.	.	-2	1	-1	6
O=c1c2ccccc2nnn1CSc1nc2cc(Cl)ccc2c(=O)n1Cc1ccco1	-3	-7	.	.	.	.
COc1cc2c(cc1OC)CN(C(=O)CCCOc1ccc(Cl)cc1Cl)CC2	.	.	-1	1.8	-25	38*
Nc1nc2n(n1)C1(CCCCC1)C1=C(CCCC1)N2	-12	-3	15	2.1*	0	-1
Cc1cccc(N2CCN(C(c3cccs3)c3nnnn3C(C)(C)C)CC2)c1C (stereo not given)	-4	36	12	1.5	-16	40*
COc1ccc(C(=O)CSc2ncn[nH]2)cc1OC	-2	-17	1	2.1*	1	24
Cc1cc(N/C=C/C(=O)c2cccc3ccccc23)no1	-4	16	-8	0.9	-5	23
Cc1ccc(N2C(=O)NC(=O)/C(=C\c3ccsc3)C2=O)cc1	-8	.	.	.	.	.
COc1ccc(N(CC(=O)NCc2cccnc2)S(=O)(=O)c2c(C)nn(C)c2C)cc1	-6	-18	-4	1.1	0	37*
SMILES	HePTP inhibitor	Ecoli tolC	PostGolgi yeast	PLAP act	Ecoli WT expand	PostGolgi ctrl
CC1=NN(c2ccc(Cl)c(C(=O)O)c2)C(=O)/C1=C\c1cccc([N+](=O)[O-])c1	-3	.	.	.	.	.
CCn1cc(C(=O)NCCCN(C)C)c(=O)c2cc(F)c(N3CCN(C)CC3)cc21	2	23	4	1.5	100*	20
c1ccc(-c2nc(-n3nc4ccccc4n3)nc3ccccc23)cc1	.	.	10	0.8	2	78*
COc1ccc(-n2nc3cc(C)c(NC(=O)COc4ccc(C)c(C)c4)cc3n2)cc1	-14	.	.	.	.	.
COc1ccc2cc(C#N)c(NC(C)C)nc2c1	1	6	22	1.2	1	-2
N#CC1=C(S)N=C(N)C(c2nc(-c3ccccc3)cs2)C12CCCC2 (stereo not given)	.	.	-9	2.5*	-12	5
O=C(Nc1ncc(Cc2cc(Cl)ccc2Cl)s1)c1ccc([N+](=O)[O-])cc1	.	.	7	0.9	-4	31*
Cc1nnc(-c2cccc(Br)c2)c2cn(-c3ccccc3Cl)nc12	.	.	102*	1.1	6	27
O=C(Nc1ccc2snnc2c1)Nc1cccc2ccccc12	.	.	6	0.9	-3	49*
COc1cc(C=C2C(=O)NC(=O)NC2=O)ccc1OCc1c(C)no[n+]1[O-]	41	.	.	.	.	.
CCOc1cc(/C=N/NC(N)=O)cc(Br)c1OCC(=O)Nc1ccccc1C	.	.	0	1.3	-9	11
CC1CC(N(C(=O)c2ccc(Cl)cc2)c2ccccc2)c2ccccc2N1 (stereo not given)	9	.	.	.	.	.
COc1ccc(C(=O)CSc2ncn[nH]2)cc1	0	.	.	.	.	.
O=C(NCc1ccco1)c1ccc(Cn2c(=O)c3ccccc3n(Cc3cccc(Cl)c3)c2=O)cc1	.	.	19	0.8	-12	15
CCOc1cc(/C=C2/C(=O)NC(=O)N(c3cccc(C)c3)C2=O)cc(Br)c1O	6	.	.	.	.	.
COc1cc(OC)cc(-c2cc3nc(C)c(CCC(=O)NC(C)CCc4ccco4)c(C)n3n2)c1 (stereo not given)	-1	20	5	1.7	-8	17
Clc1cccc(Cl)c1CSc1cc2c(nn1)-c1ccccc1CC2	.	.	-2	0.9	-18	4
CC(Oc1ccc(Cl)cc1Cl)C(=O)N1CCN(c2ccc(Cl)cc2)CC1 (stereo not given)	2	.	.	.	.	.
Cc1ccccc1NCC(=O)N/N=C\c1cc(Cl)ccc1O	11	.	.	.	.	.
C=CCN1C(=O)C2(/C(=C(\O)c3ccc4c(c3)OCCO4)C(=O)C(=O)N2CCCOC)c2ccccc21 (stereo not given)	7	-27	-10	1.8	0	41*
COc1ccc(N=c2ssc3c2-c2cc(C)c(C)cc2NC3(C)C)cc1	8	.	.	.	.	.
COc1ccc(N2CCN(c3nc(Nc4ccc(F)cc4)nc(OC)n3)CC2)cc1	.	.	-4	1	0	-10
C=CCn1c(SCC(=O)NCCCO)nc2sc3c(c2c1=O)CCCC3	5	.	.	.	.	.
CC(=O)Nc1ccc(NC(=S)NC(NC(=O)c2cccc([N+](=O)[O-])c2)C(Cl)(Cl)Cl)cc1 (stereo not given)	10	.	.	.	.	.
Cc1ccc(C)c(N(CC(=O)NCc2ccc3c(c2)OCO3)C(=O)CCC(=O)Nc2ccccn2)c1	-3	7	-1	1.9	-7	30*
COC(=O)CCC(=O)NNc1ccc([N+](=O)[O-])cc1	60*	.	.	.	.	.
Cc1ccc(N=c2oc3cc(O)ccc3cc2C(N)=O)cc1	4	18	30*	1.3	-2	58*
Cc1cc(NC(=O)c2ccc(I)cc2)ccc1NC(=O)c1ccccc1	-12	.	.	.	.	.
CCCc1nnc(NC(=O)COC(=O)/C=C/c2ccco2)s1	20	.	.	.	.	.
